pIC50: −log10 of the molar value. The source made the active and inactive calls. The rule behind the calls is not given here.
How the values were obtained:
[1] = Dark toxicity against human HepG2 cells assessed as decrease in cell viability at 0.5 to 8 uM incubated for 2 hrs by MTT assay; type: cell-based; conditions: hepg2, 2 h
How it was run: (§1)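 Cells seeded at 2 × 10^5 cells mL−1 in 96-well plates 24 h before; incubated with compound (0.4–0.0125 μM or 8–0.5 μM series) in dark 2 h, washed with PBS, re-fed, kept unirradiated. MTT (3 mg mL−1) added, 4 h at 37 °C, DMSO added, absorbance at 490 nm. Mean ± SEM of three independent experiments, each in quadruplicate. HepG2 cells were grown in RPMI 1640 and HeLa in DMEM.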

[2] = Drug uptake in endoplasmic reticulum of human HeLa cells at 4 uM after 4 hrs by ER-tracker green-based confocal microscopic method; type: ADME, subcellular
How it was run: (§2)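 Cells on glass-bottom dishes given 2 μM for 2 h or 4 μM for 4 h at 37 °C. After PBS washes, stained in HBSS with 0.2 μM ER-tracker or Mito-tracker green for 15 min at 37 °C. Confocal imaging: trackers excited at 488 nm, emission 500–570 nm; BODIPY excited at 633 nm, emission 650–760 nm.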

[3] = Induction of singlet oxygen generation in DMF assessed as increase in decay of DPBF at 1 uM by spectroscopic method
[4] = test system: HeLa; experiment: Photocytotoxicity against human HeLa cells assessed as decrease in cell viability preincubated in dark for 2 hrs followed by illumination by halogen lamp for 20 mins by MTT assay; type: functional, cell-based
How it was run: (§3)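 Cells seeded at 2 × 10^5 cells mL−1 in 96-well plates 24 h before; 2 h dark incubation with compound (0.0125–0.4 μM or 0.5–8 μM), PBS wash, re-feed. Then 300 W halogen lamp with red filter (λ > 610 nm), 40 mW cm−2, 20 min at r.t. (48 J cm−2). MTT read-out at 490 nm. IC50 = concentration killing 50% of cells. Three independent experiments, quadruplicate.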

[5] = Drug uptake in lysosome of human HeLa cells at 4 uM after 4 hrs by […]-based confocal microscopic method; type: ADME, subcellular
[6] = Drug uptake in human HeLa cells at 4 uM after 4 hrs by flow cytometric method; type: ADME, cell-based
How it was run: (§4)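 Cells in 35 mm dishes incubated in RPMI 1640 at 37 °C, 5% CO2, with 2 μM for 2 h or 4 μM for 4 h. Rinsed, trypsinised, pelleted at 400g, resuspended in HBSS. Flow cytometry on 10^4 cells: excitation 640 nm, emission 720–840 nm. Triplicate; mean ± SD of three independent experiments.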

[7] = Drug uptake in endoplasmic reticulum of human HepG2 cells at 4 uM after 4 hrs by ER-tracker green-based confocal microscopic method; type: ADME, subcellular; conditions: hepg2, 4 h; how it was run: as §2
[8] = Drug uptake in mitochondria of human HeLa cells at 4 uM after 4 hrs by Mito-tracker green-based confocal microscopic method; type: ADME; how it was run: as §2
[9] = Stability of the compound in PBS at 2 uM measured over 25 mins in presence of illumination by halogen lamp; type: physicochemical; conditions: buffer
[10] = test system: HepG2; experiment: Photocytotoxicity against human HepG2 cells assessed as decrease in cell viability preincubated in dark for 2 hrs followed by illumination by halogen lamp for 20 mins by MTT assay; type: functional, cell-based; how it was run: as §3
[11] = Dark toxicity against human HeLa cells assessed as decrease in cell viability at 0.5 to 8 uM incubated for 2 hrs by MTT assay; type: cell-based; how it was run: as §1
[12] = Drug uptake in mitochondria of human HepG2 cells at 4 uM after 4 hrs by Mito-tracker green-based confocal microscopic method; type: ADME; conditions: hepg2, 4 h; how it was run: as §2
[13] = Drug uptake in lysosome of human HepG2 cells at 4 uM after 4 hrs by […]-based confocal microscopic method; type: ADME, subcellular; conditions: hepg2, 4 h
[14] = Drug uptake in human HepG2 cells at 4 uM after 4 hrs by flow cytometric method; type: ADME, cell-based; conditions: hepg2, 4 h; how it was run: as §4
[15] = Induction of singlet oxygen generation in PBS assessed as increase in decay of DPBF at 2 uM by spectroscopic method; type: functional
[16] = test system: HepG2; experiment: Induction of endoplasmic reticulum stress in human HepG2 cells assessed as upregulation of GRP78 expression at 0.15 uM after 4 to 8 hrs in absence of light by Western blot method; type: cell-based; conditions: hepg2, 0.15 µM
How it was run: (§5)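 HepG2 cells in 60 mm dishes treated with 150 nM in RPMI 1640, with or without illumination (λ > 610 nm). Lysed in RIPA buffer at 2, 4, 6 and 8 h after PDT. Equal protein run on 10% polyacrylamide gels and transferred to PVDF. Blocked in 5% nonfat milk, probed for GRP78, CHOP and actin, with HRP chemiluminescent detection. Control cells were illuminated without compound.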

[17] = test system: HepG2; experiment: Photocytotoxicity against human HepG2 cells assessed as decrease in cell viability at 0.19 uM preincubated in dark for 2 hrs followed by illumination by halogen lamp for 20 mins by MTT assay relative to control; type: functional
How it was run: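 Light-dose study: HepG2 cells given 0.19 μM for 2 h, washed twice with PBS, re-fed, then illuminated with halogen lamp (λ > 610 nm, 40 mW cm−2) for 10, 15, 20 or 25 min. Viability by MTT (4 h, 37 °C), DMSO, absorbance at 490 nm.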

[18] = Drug uptake in human HeLa cells at 2 uM incubated for 2 hrs upon two-photon excitation by confocal microscopic method; type: ADME, cell-based
How it was run: (§6)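 HeLa cells (about 1.2 × 10^5) grown overnight on glass-bottom dishes, then treated with 2 μM in medium containing 0.125% v/v DMF and 0.025% v/v Tween 80 for 2 h. Rinsed with PBS and imaged by laser scanning microscopy with 633 nm (one-photon) or 800 nm (two-photon) excitation.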

[19] = test system: HeLa; experiment: Induction of apoptosis in human HeLa cells at 2 uM preincubated in dark for 2 hrs followed by two photon irradiation for 10 mins measured after 3 hrs by propidium iodide staining-based laser scanning microscopic method; type: functional, cell-based
How it was run: (§7)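 HeLa cells given 2 μM for 2 h, rinsed and re-fed. Irradiated with 800 nm laser (400 mW) for 10 min at 37 °C, 5% CO2; dark controls kept unirradiated. After 3 h, stained with PI (50 μg in 1 mL PBS) for 10 min, rinsed. Imaged with PI excited at 488 nm (550–700 nm) and BODIPY at 633 nm (640–735 nm), plus bright field.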

[20] = Drug uptake in human HeLa cells at 2 uM incubated for 2 hrs upon one-photon excitation by confocal microscopic method; type: ADME, cell-based; how it was run: as §6
[21] = test system: HepG2; experiment: Induction of reactive oxygen species generation in human HepG2 cells at 0.05 to 0.8 uM after 2 hrs in absence of light by H2DCFDA probe-based fluorescence assay; type: cell-based; conditions: hepg2, 2 h
How it was run: (§8)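 HepG2 cells in 96-well plates incubated 2 h with 0.05–0.8 μM in RPMI 1640, washed, then loaded with H2DCFDA (10 μM in HBSS) for 30 min at 37 °C in dark. Washed, re-fed with HBSS, then irradiated (λ > 610 nm) or left dark. Fluorescence read at 485/535 nm. Mean with SEM of three independent experiments.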

[22] = Drug uptake in endoplasmic reticulum of human HeLa cells at 2 uM after 2 hrs by ER-tracker green-based confocal microscopic method; type: ADME, subcellular; how it was run: as §2
[23] = test system: HepG2; experiment: Increase in intracellular calcium levels in human HepG2 cells at 0.05 to 0.8 uM after 2 hrs in absence of light by fluo-3 AM dye-based fluorescence assay; type: ADME, cell-based; conditions: hepg2, 2 h
How it was run: (§9)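 HepG2 cells in 96-well plates given 0.05–0.8 μM in RPMI 1640 for 2 h, with or without illumination (λ > 610 nm). Afterwards washed, loaded with Fluo-3 AM (2.5 μM in HBSS) for 1 h at 37 °C in dark. Washed, re-fed with HBSS, fluorescence read at 485/535 nm. Mean with SEM of three independent experiments.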

[24] = Drug uptake in lysosome of human HeLa cells at 2 uM after 2 hrs by […]-based confocal microscopic method; type: ADME, subcellular
[25] = test system: HeLa; experiment: Induction of apoptosis in human HeLa cells at 2 uM incubated in dark for 2 hrs measured after 3 hrs by propidium iodide staining-based laser scanning microscopic method; type: cell-based; how it was run: as §7
[26] = test system: HepG2; experiment: Induction of endoplasmic reticulum stress in human HepG2 cells assessed as upregulation of GRP78 expression at 0.15 uM after 4 to 8 hrs in presence of light by Western blot method; type: functional, cell-based; how it was run: as §5
[27] = Drug uptake in lysosome of human HepG2 cells at 2 uM after 2 hrs by […]-based confocal microscopic method; type: ADME, subcellular; conditions: hepg2, 2 h
[28] = Dark toxicity against human HepG2 cells assessed as decrease in cell viability at 0.0125 to 0.4 uM incubated for 2 hrs by MTT assay; type: cell-based; conditions: hepg2, 2 h; how it was run: as §1
[29] = Drug uptake in endoplasmic reticulum of human HepG2 cells at 2 uM after 2 hrs by ER-tracker green-based confocal microscopic method; type: ADME, subcellular; conditions: hepg2, 2 h; how it was run: as §2
[30] = test system: HeLa; experiment: Induction of apoptosis in human HeLa cells assessed as cell shrinkage at 2 uM preincubated in dark for 2 hrs followed by two photon irradiation for 10 mins measured after 3 hrs by bright field microscopic method; type: functional, cell-based; how it was run: as §7
[31] = Drug uptake in mitochondria of human HeLa cells at 2 uM after 2 hrs by Mito-tracker green-based confocal microscopic method; type: ADME; how it was run: as §2
[32] = Dark toxicity against human HeLa cells assessed as decrease in cell viability at 0.0125 to 0.4 uM incubated for 2 hrs by MTT assay; type: cell-based; how it was run: as §1
[33] = test system: HepG2; experiment: Increase in intracellular calcium levels in human HepG2 cells at 0.05 to 0.8 uM after 2 hrs in presence of light by fluo-3 AM dye-based fluorescence assay relative to control; type: functional; how it was run: as §9
[34] = test system: HepG2; experiment: Induction of endoplasmic reticulum stress in human HepG2 cells assessed as upregulation of CHOP expression at 0.15 uM after 4 to 8 hrs in presence of light by Western blot method; type: functional, cell-based; how it was run: as §5
[35] = test system: HepG2; experiment: Induction of endoplasmic reticulum stress in human HepG2 cells assessed as upregulation of CHOP expression at 0.15 uM after 4 to 8 hrs in absence of light by Western blot method; type: cell-based; conditions: hepg2, 0.15 µM; how it was run: as §5
[36] = test system: HepG2; experiment: Induction of reactive oxygen species generation in human HepG2 cells at 0.05 to 0.8 uM after 2 hrs in presence of light by H2DCFDA probe-based fluorescence assay; type: functional, cell-based; how it was run: as §8
[37] = Drug uptake in human HepG2 cells at 2 uM after 2 hrs by flow cytometric method; type: ADME, cell-based; conditions: hepg2, 2 h; how it was run: as §4
[38] = test system: HepG2; experiment: Ratio of compound activity for induction of reactive oxygen species generation in human HepG2 cells at 0.8 uM in presence of light to in absence of light; type: toxicity, cell-based; conditions: hepg2, 0.8 µM; how it was run: as §8
[39] = Drug uptake in human HeLa cells at 2 uM after 2 hrs by flow cytometric method; type: ADME, cell-based; how it was run: as §4
[40] = Drug uptake in mitochondria of human HepG2 cells at 2 uM after 2 hrs by Mito-tracker green-based confocal microscopic method; type: ADME; conditions: hepg2, 2 h; how it was run: as §2

In the case of `COCCOCCOCCn1c2ccccc2c2cc(/C=C/C3=[N+]4C(=C(c5ccc(OCC(=O)NCCc6ccc(S(=O)(=O)NC(=O)NC7CCCCC7)cc6)cc5)c5c(C)c(Br)c(/C=C/c6ccc7c(c6)c6ccccc6n7CCOCCOCCOC)n5[B-]4(F)F)C(C)=C3Br)ccc21`, the Activity [1] was “Non-Toxic”, the Drug uptake [2] was “Active” and the Activity [3] was “Active”. For the same compound, the pIC50 [4] was 5.49, the Drug uptake [5] was “Not Active” and the Drug uptake [6] was “Active”. The Drug uptake [7] was “Active”, the Drug uptake [8] was “Not Active” and the Stability [9] was “Stable”. For the same compound, the pIC50 [10] was 5.28, the Activity [11] was “Non-Toxic” and the Drug uptake [12] was “Not Active”. For the same compound, the Drug uptake [13] was “Not Active”, the Drug uptake [14] was “Active” and the Activity [15] was “Active”.
With `COCCOCCOCCOc1ccc(/C=C/C2=[N+]3C(=C(c4ccc(OCC(=O)NCCc5ccc(S(=O)(=O)NC(=O)NC6CCCCC6)cc5)cc4)c4c(C)c(Br)c(/C=C/c5ccc(OCCOCCOCCOC)cc5)n4[B-]3(F)F)C(C)=C2Br)cc1` the Activity [16] was “Non-Toxic”, the Activity [17] was 50% and the Drug uptake [18] was “Active”. For the same compound, the Activity [19] was “Active”, the Drug uptake [20] was “Active” and the Activity [21] was “Non-Toxic”. The Drug uptake [22] was “Active”, the Activity [3] was “Active” and the pIC50 [4] was 7.05. The Activity [23] was “Non-Toxic”, the Drug uptake [24] was “Not Active” and the Activity [25] was “Non-Toxic”. The Activity [26] was “Active”, the Drug uptake [27] was “Not Active” and the Stability [9] was “Stable”. The Activity [28] was “Non-Toxic”, the Drug uptake [29] was “Active” and the pIC50 [10] was 6.80. For the same compound, the Activity [30] was “Active”, the Drug uptake [31] was “Not Active” and the Activity [32] was “Non-Toxic”. For the same compound, the “fold change (FC)” value [33] was 3.5, the Activity [34] was “Active” and the Activity [35] was “Non-Toxic”. For the same compound, the Activity [36] was “Dose-dependent effect”, the Drug uptake [37] was “Active” and the Ratio [38] was 9. For the same compound, the Drug uptake [39] was “Active”, the Activity [15] was “Active” and the Drug uptake [40] was “Not Active”.

Reference: ChEMBL document CHEMBL4177771, “Endoplasmic Reticulum-Localized Two-Photon-Absorbing Boron Dipyrromethenes as Advanced Photosensitizers for Photodynamic Therapy” (J Med Chem, 2018)
